According to ChEMBL document CHEMBL4270573, “Novel nicotinoyl pyrazoline derivates bearing N-methyl indole moiety as antitumor agents: Design, synthesis and evaluation” (Eur J Med Chem, 2018):
pIC50: −log10 of the molar value. The source made the active and inactive calls. The calls are words filed in the database; no cut-off is given here.

Key:
MCF7 = test: Growth inhibition of human MCF7 cells after 48 hrs by MTT assay; assay type: functional; details: MCF7, 48 h
Method in brief: (§1)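 Proliferation read-out; GI50 taken as the concentration giving 50% reduction of cancer cell proliferation.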

A549 = test: Growth inhibition of human A549 cells after 48 hrs by MTT assay; assay type: functional; details: A549, 48 h; method in brief: as §1
HepG2 = test: Growth inhibition of human HepG2 cells after 48 hrs by MTT assay; assay type: functional; details: HepG2, 48 h; method in brief: as §1
HeLa [1] = test: Growth inhibition of human HeLa cells after 48 hrs by MTT assay; assay type: functional; method in brief: as §1
[2] = Cytotoxicity against HEK293T cells assessed as reduction in cell viability after 48 hrs by MTT assay; assay type: cell-based, HEK-293T; details: human
[3] = Inhibition of porcine brain tubulin polymerization measured over 30 mins; set-up: species or system Sus scrofa
HeLa [4] = test: Antitumor activity against human HeLa cells xenografted in nude mouse assessed as tumor volume at 10 mg/kg, ip after 14 days (reference value: 2292.17 mm3); assay type: functional
HeLa [5] = test: Antitumor activity against human HeLa cells xenografted in nude mouse assessed as tumor weight at 10 mg/kg, ip after 14 days (reference value: 1.54 g); assay type: functional
Bos taurus = species on record: Bos taurus; test: Inhibition of colchicine binding to calf brain tubulin preincubated for 1 hr followed by colchicine addition measured after 1 hr by UPLC-MS/MS analysis
HeLa [6] = test: Antitumor activity against human HeLa cells xenografted in nude mouse assessed as necrosis of tumor cells at 10 mg/kg, ip after 14 days by hematoxylin and eosin staining based microscopic analysis; assay type: functional, organism-based
Method in brief: (§2)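 Excised tumours and heart, liver, kidney and spleen were H&E-stained and examined microscopically. Tumour scoring covered cell arrangement and necrosis. Organ scoring covered inflammatory infiltration, edema, necrosis and cell morphology.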

HeLa [7] = test: Antitumor activity against human HeLa cells xenografted in nude mouse assessed as loose and irregular arrangement of tumor cells at 10 mg/kg, ip after 14 days by hematoxylin and eosin staining based microscopic analysis; assay type: functional, organism-based; method in brief: as §2
Tubulin (Homo sapiens) [8] = target: T1, Tubulin (Homo sapiens) (UniProt P68371+Q9H4B7+P0DPH7+P68366+Q13509+Q71U36+P04350+Q3ZCM7+P07437+P68363+Q9BQE3+Q6PEY2+Q13885+Q9BVA1+Q9BUF5); test: Inhibition of tubulin polymerization in human HepG2 cells assessed as abnormal microtubule network formation at 0.04 uM after 12 hrs by DAPI staining based immunofluorescence confocal laser scanning microscopic analysis; assay type: cell-based
Tubulin (Homo sapiens) [9] = target: T1, Tubulin (Homo sapiens); test: Inhibition of tubulin polymerization in human HeLa cells assessed as abnormal microtubule network formation at 0.04 uM after 12 hrs by DAPI staining based immunofluorescence confocal laser scanning microscopic analysis; assay type: cell-based

Compound | GI50 (MCF7) | GI50 (A549) | GI50 (HepG2) | GI50 (HeLa [1]) | pIC50 [3] | inhibition (Tubulin (Homo sapiens) [8]) | inhibition (Tubulin (Homo sapiens) [9]) | CC50 at 48 h [2] | Activity (HeLa [4]) | Activity (HeLa [5]) | inhibition (Bos taurus) | Activity (HeLa [6]) | Activity (HeLa [7])
Cn1cc(C2CC(c3ccccc3)=NN2C(=O)c2ccc(Cl)nc2)c2ccccc21 (configuration not stated) | 9.25 µM | 8.46 µM | 7.91 µM | 8.31 µM | 4.50 |  |  | > 300 µM |  |  |  |  | 
Cn1cc(C2CC(c3ccc(Cl)cc3)=NN2C(=O)c2cccnc2)c2cc(Br)ccc21 (configuration not stated) | 8.1 µM | 7.65 µM | 5.8 µM | 5.2 µM | 4.71 |  |  | > 300 µM |  |  |  |  | 
COc1ccc(/C=C\c2cc(OC)c(OC)c(OC)c2)cc1O [COMBRETASTATIN A4] | 0.14 µM | 0.31 µM | 0.17 µM | 0.092 µM | 5.68 |  |  | > 300 µM | 918.61 mm3 | 0.59 g | Active | Active | Active
CC(=O)O[C@H]1C(=O)[C@@]2(C)[C@H]([C@H](OC(=O)c3ccccc3)[C@]3(O)C[C@H](OC(=O)[C@H](O)[C@@H](NC(=O)c4ccccc4)c4ccccc4)C(C)=C1C3(C)C)[C@]1(OC(C)=O)CO[C@@H]1C[C@@H]2O |  |  |  |  |  | inactive | inactive |  |  |  |  |  | 
COc1ccc(C2=NN(C(=O)c3ccncc3)C(c3cn(C)c4ccc(Br)cc34)C2)cc1OC (configuration not stated) | > 10 µM | 4.25 µM | > 10 µM | > 10 µM | 4.75 |  |  | > 300 µM |  |  |  |  | 
Cn1cc(C2CC(c3ccc(Br)cc3)=NN2C(=O)c2cccnc2)c2cc(Br)ccc21 (configuration not stated) | 11.8 µM | > 10 µM | 6.91 µM | > 10 µM | 4.74 |  |  | > 300 µM |  |  |  |  | 
COc1ccc2c(c1)c(C1CC(c3cc(OC)c(OC)c(OC)c3)=NN1C(=O)c1ccc(OC)nc1)cn2C (configuration not stated) | > 10 µM | > 10 µM | > 10 µM | > 10 µM | < 4.40 |  |  | > 300 µM |  |  |  |  | 
COc1ccc2c(c1)c(C1CC(c3ccc(Br)cc3)=NN1C(=O)c1ccc(OC)nc1)cn2C (configuration not stated) | 6.96 µM | > 10 µM | > 10 µM | > 10 µM | 4.71 |  |  | > 300 µM |  |  |  |  | 
COc1cc(C2=NN(C(=O)c3cccnc3)C(c3cn(C)c4ccc(Br)cc34)C2)cc(OC)c1OC (configuration not stated) | > 10 µM | > 10 µM | > 10 µM | > 10 µM | < 4.40 |  |  | 131 µM |  |  |  |  | 
Cn1cc(C2CC(c3ccccc3)=NN2C(=O)c2cccnc2Cl)c2ccccc21 (configuration not stated) | > 10 µM | > 10 µM | > 10 µM | > 10 µM | < 4.40 |  |  | > 300 µM |  |  |  |  | 
Cn1cc(C2CC(c3ccccc3)=NN2C(=O)c2cccnc2)c2ccccc21 (configuration not stated) | 7.2 µM | > 10 µM | 4.63 µM | > 10 µM | 4.57 |  |  | > 300 µM |  |  |  |  | 

More lines, main results first:

GI50 (MCF7) | GI50 (A549) | GI50 (HepG2) | GI50 (HeLa [1]) | pIC50 [3] | inhibition (Tubulin (Homo sapiens) [8]) | inhibition (Tubulin (Homo sapiens) [9]) | Compound | CC50 at 48 h [2] | Activity (HeLa [4]) | Activity (HeLa [5]) | inhibition (Bos taurus) | Activity (HeLa [6]) | Activity (HeLa [7])
4.01 µM | 1.19 µM | 1.22 µM | 2.39 µM | 4.88 |  |  | Cc1ccc(C(=O)N2N=C(c3ccccc3)CC2c2cn(C)c3ccccc23)cn1 (configuration not stated) | 154 µM |  |  |  |  | 
0.48 µM | 0.71 µM | 0.22 µM | 0.41 µM | 5.59 |  |  | COc1ccc2c(c1)c(C1CC(c3ccc(F)cc3)=NN1C(=O)c1ccc(OC)nc1)cn2C (configuration not stated) | > 300 µM |  |  |  |  | 
1.16 µM | > 10 µM | 5.11 µM | 3.59 µM | 5.37 |  |  | COc1ccc2c(c1)c(C1CC(c3ccccc3)=NN1C(=O)c1cccnc1)cn2C (configuration not stated) | > 300 µM |  |  |  |  | 
0.81 µM | 1.02 µM | 0.91 µM | 1.27 µM | 5.68 |  |  | COc1cccc(C2=NN(C(=O)c3cccnc3)C(c3cn(C)c4ccc(OC)cc34)C2)c1 (configuration not stated) | 125 µM |  |  |  |  | 
0.99 µM | 1.11 µM | 1.33 µM | 1.1 µM | 5.54 |  |  | COc1ccc2c(c1)c(C1CC(c3ccccc3)=NN1C(=O)c1ccc(OC)nc1)cn2C (configuration not stated) | > 300 µM |  |  |  |  | 
1.56 µM | 1.19 µM | 0.54 µM | 0.89 µM | 5.35 |  |  | COc1ccc(C2=NN(C(=O)c3cccnc3)C(c3cn(C)c4ccc(Br)cc34)C2)cc1 (configuration not stated) | > 300 µM |  |  |  |  | 
0.13 µM | 0.47 µM | 0.19 µM | 0.34 µM | 5.72 |  |  | COc1cccc(C2=NN(C(=O)c3ccc(OC)nc3)C(c3cn(C)c4ccc(OC)cc34)C2)c1 (configuration not stated) | > 300 µM |  |  |  |  | 
3.71 µM | 3.39 µM | 2.08 µM | 2.26 µM | 4.81 |  |  | COc1ccc2c(c1)c(C1CC(c3ccc(Cl)cc3)=NN1C(=O)c1ccc(OC)nc1)cn2C (configuration not stated) | > 300 µM |  |  |  |  | 
1.17 µM | 2.38 µM | 2.45 µM | 2.09 µM | 5.25 |  |  | COc1ccc(C2=NN(C(=O)c3cccnc3)C(c3cn(C)c4ccc(Br)cc34)C2)cc1OC (configuration not stated) | > 300 µM |  |  |  |  | 
0.48 µM | 1.38 µM | 0.48 µM | 0.63 µM | 5.28 |  |  | Cn1cc(C2CC(c3ccc(F)cc3)=NN2C(=O)c2cccnc2)c2cc(Br)ccc21 (configuration not stated) | > 300 µM |  |  |  |  | 
0.18 µM | 0.23 µM | 0.31 µM | 0.21 µM | 5.64 |  |  | COc1cc(C2=NN(C(=O)c3ccc(C)nc3)C(c3cn(C)c4ccccc34)C2)cc(OC)c1OC (configuration not stated) | > 300 µM |  |  |  |  | 
4.31 µM | 3.04 µM | 3.13 µM | 3.98 µM | 5.01 |  |  | COc1ccc(C(=O)N2N=C(c3ccccc3)CC2c2cn(C)c3ccccc23)cn1 (configuration not stated) | > 300 µM |  |  |  |  | 
1.11 µM | 0.99 µM | 0.63 µM | 0.59 µM | < 4.40 |  |  | Cn1cc(C2CC(c3ccccc3)=NN2C(=O)c2ccncc2)c2ccccc21 (configuration not stated) | 97.3 µM |  |  |  |  | 
1.52 µM | 1.6 µM | 2.52 µM | 1.73 µM | 5.47 |  |  | Cn1cc(C2CC(c3ccccc3)=NN2C(=O)c2cccnc2)c2cc(Br)ccc21 (configuration not stated) | > 300 µM |  |  |  |  | 
0.56 µM | 0.45 µM | 0.23 µM | 0.18 µM | 5.64 |  |  | COc1ccc(C2=NN(C(=O)c3ccc(OC)nc3)C(c3cn(C)c4ccc(OC)cc34)C2)cc1 (configuration not stated) | > 300 µM |  |  |  |  | 
